# Laboratory results from paper PMC3248997 (Bioorganic & medicinal chemistry, 2011).
# Like-named read-outs stand apart in the source and are kept apart here.
# Tests used:
# [1] = tested on: PGE2 formation in brain tissue from COX-1−/− mice; format: biochemical; conditions: 0.8 µM; brain tissue from LPS stimulated COX-1−/− mice
# [2] = tested on: COX activity (PGE2 and 6-keto-PGF1α formation) in brain homogenates; test: Inhibition of COX activity in tissue extract; format: biochemical, C57BL/6 mice
# Summary of the method: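 C57BL/6 mouse brain homogenate prepared on ice in 50 mM Tris pH 7.4 with 1 mM phenol and protease inhibitors. 20 µg homogenate preincubated with test compound or vehicle. 150 µM arachidonic acid added at 37°C. Stopped after 5 min by acidifying to pH 2.5 with formic acid and chilling. Prostanoids extracted with ethyl acetate/hexane (7:1). PGE2 and 6-keto-PGF1α quantified by GC-MS/MS.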
# [3] = in vivo
# [4] = tested on: COX-2 in murine macrophages; conditions: unclear which pyrazolone(s) were added; cited from earlier work
# [5] = cited from earlier work
# [6] = tested on: COX-2 in primary human leukocytes; conditions: unclear which pyrazolone(s) were added; cited from earlier work
# [7] = intracerebroventricular injection of 10 nmol; cited from earlier work
# [8] = cited from earlier work; remark: listed apart in the source
smiles,measurement,setting,value
"CCCCC/C=C\C/C=C\C/C=C\C/C=C\CCCC(=O)N(C)c1c(C)n(C)n(-c2ccccc2)c1=O [compound 5, (5Z,8Z,11Z,14Z)-Icosa-5,8,11,14-tetraenoic acid (1,5-dimethyl-3-oxo-2-phenyl-2,3-dihydro-1H-pyrazol-4-yl)-methyl-amide]",formation in brain of FAAH−/− mice as compared to wild type mice,dipyrone for 5 days,less than 2%
same,amount in mouse brain cell homogenates,"representative chromatogram, Figure 9 B",2.4 pg/sample
same,formation of PGE2,[1],did not observe any formation of PGE2
same,lowering of IC50 by the FAAH inhibitor URB532,[2]; inhibition of PGE2 formation in mouse brain homogenates,more than 200 fold
"CCCCC/C=C\C/C=C\C/C=C\C/C=C\CCCC(=O)Nc1c(C)n(C)n(-c2ccccc2)c1=O [compound 6, (5Z,8Z,11Z,14Z)-Icosa-5,8,11,14-tetraenoic acid (1,5-dimethyl-3-oxo-2-phenyl-2,3-dihydro-1H-pyrazol-4-yl)-amide]",effect on PGE2 formation,"[2]; brain homogenates, concentration range 100 nM to 100 µM",no effect
same,amount in mouse brain cell homogenates,"[3]; C57BL/6, mouse",39 pg/sample
same,formation in brain of FAAH−/− mice as compared to wild type mice,"[3]; FAAH−/− knockout compared with wild type (C57BL/6), mouse, 5 days",about 6%
"Cc1c(N(C)CS(=O)(=O)[O-])c(=O)n(-c2ccccc2)n1C.[Na+] [compound 1, sodium N-(2,3-dimethyl-5-oxo-1-phenyl-3-pyrazolin-4-yl)-N-methylaminomethanesulphonate]",activity against COX-2,[4],approximately 12 µg ml^−1
same,time detectable in the serum,[5]; following intravenous administration,about 15 min
same,detectability in the serum after oral intake,[5]; oral intake,not detectable
same,activity against COX-2,[6],~21 µg/mL
"CCCCC/C=C\C/C=C\C/C=C\C/C=C\CCCC(=O)Nc1ccc(O)cc1 [AM404, N-arachidonoylaminophenol]",antinociception,[7],Antinociception was observed
"CNc1c(C)n(C)n(-c2ccccc2)c1=O [compound 2, 4-methylaminoantipyrine]",concentration in the cerebrospinal fluid,[8],5000 to 30000 ng/mL
same,bioavailability,[5]; after oral administration of dipyrone,85%
same,average elimination half-life (t1/2),[5],2.6 to 3.5 h
same,tmax,[5]; time to maximal systemic concentrations,1.2 to 2.0 h
"Cc1c(N)c(=O)n(-c2ccccc2)n1C [compound 3, 4-aminoantipyrine]",concentration in the cerebrospinal fluid,[8],1000 to 7000 ng/mL
